From ChEMBL document CHEMBL3046551, “Design, synthesis, and particular biological behaviors of chain-opening nitromethylene neonicotinoids with cis configuration” (2012)

Assays:
Format in all cases: functional
Aphis craccivora [1] = assay: Insecticidal activity against adult Aphis craccivora (cowpea aphid) assessed as […] activity at 500 mg/l after 24 hr
How it was run: (§1)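 Apterous adult aphids (40−60 per horsebean seedling) on seedlings dipped 5 s in DMF stock diluted with water containing Triton X-100 (0.1 mg L⁻¹); series concentrations 500.0, 250.0, 125.0 mg L⁻¹ and others. Held at 25 ± 1 °C, 50% RH. Triton water served as control. Mortality scored at 24 h, three repetitions, corrected, probit analysis.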

Aphis craccivora [2] = assay: Insecticidal activity against adult Aphis craccivora (cowpea aphid) assessed as […] activity after 24 hr; how it was run: as §1
Aphis craccivora [3] = assay: Repellent activity against adult Aphis craccivora (cowpea aphid) at 500 mg/l
How it was run: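 Y-tube olfactometer choice test. Aphid-free horsebean seedlings were dipped 5 s in DMF-dissolved compound diluted in water with Triton X-100 (0.1 mg L⁻¹) and dried. Treated and control seedlings were placed in opposite arms, and apterous adults were introduced into the third arm. The olfactometer was covered with black cloth at 25 ± 1 °C, 50% RH. Adults per arm were counted after 1 h; three repeats.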

Empoasca = assay: Insecticidal activity against Empoasca (Green Leafhopper)

| Structure (SMILES) | mortality at 500 µg/mL (Aphis craccivora [1]) [%] | other results |
| --- | --- | --- |
| CCOC1CCC([N+](=O)[O-])=C(N(CC)Cc2ccc(Cl)nc2)N1C (stereo unspecified) | 17.7 | – |
| CCN1C(NCc2ccc(Cl)nc2)=C([N+](=O)[O-])C(C)CC1OC(C)C (stereo unspecified) | 75 | – |
| CCCOC1CC(C)C([N+](=O)[O-])=C(NCc2ccc(Cl)nc2)N1CC (stereo unspecified) | 94.6 | – |
| CCC1CC(OC(C)C)N(C)C(NCc2ccc(Cl)nc2)=C1[N+](=O)[O-] (stereo unspecified) | 83.6 | – |
| CC(C)OC1CC(C)C([N+](=O)[O-])=C2N(Cc3ccc(Cl)nc3)CCN21 (stereo unspecified) | 100 | LC50 (Aphis craccivora [2]): 262 µM |
| CCCOC1CC(C)C([N+](=O)[O-])=C2N(Cc3ccc(Cl)nc3)CCN21 (stereo unspecified) [PAICHONGDING] | 100 | LC50 (Aphis craccivora [2]): 91.8 µM |
| CCN(Cc1ccc(Cl)nc1)C1=C([N+](=O)[O-])CCC(OC(C)C)N1C (stereo unspecified) | 15.3 | – |
| COC1CCC([N+](=O)[O-])=C(N(C)Cc2ccc(Cl)nc2)N1C (stereo unspecified) | 21.6 | – |
| C=CCOC1CC(C)C([N+](=O)[O-])=C(N(CC)Cc2ccc(Cl)nc2)N1C (stereo unspecified) | 19.5 | – |
| CC(C)OC1CC(C)C([N+](=O)[O-])=C(N(C)Cc2ccc(Cl)nc2)N1C (stereo unspecified) | 25.9 | – |
| CCOC1CCC([N+](=O)[O-])=C(N(C)Cc2ccc(Cl)nc2)N1C (stereo unspecified) | 23.3 | – |
| CCOC1CC(C)C([N+](=O)[O-])=C(N(CC)Cc2ccc(Cl)nc2)N1C (stereo unspecified) | 31.8 | Repellency (Aphis craccivora [3]): 66.4% |
| CCOC1CC(C)C([N+](=O)[O-])=C(NCc2ccc(Cl)nc2)N1CC (stereo unspecified) | 85.2 | – |
| CCN(Cc1ccc(Cl)nc1)C1=C([N+](=O)[O-])CCC(OC)N1C (stereo unspecified) | 24.3 | – |
| CCCOC1CC(C)C([N+](=O)[O-])=C(N(C)Cc2ccc(Cl)nc2)N1C (stereo unspecified) | 28.3 | – |
| COC1CC(C)C([N+](=O)[O-])=C2N(Cc3cnc(Cl)s3)CCN21 (stereo unspecified) | 100 | LC50 (Aphis craccivora [2]): 190 µM |

| Structure (SMILES) | mortality at 500 µg/mL (Aphis craccivora [1]) [%] | other results |
| --- | --- | --- |
| CCCOC1CCC([N+](=O)[O-])=C(N(CC)Cc2ccc(Cl)nc2)N1C (stereo unspecified) | 23.7 | – |
| CCCOC1CC(C)C([N+](=O)[O-])=C(N(CC)Cc2ccc(Cl)nc2)N1C (stereo unspecified) | 27.2 | – |
| CCN(Cc1ccc(Cl)nc1)C1=C([N+](=O)[O-])CCC(O)N1C (stereo unspecified) | 16.2 | – |
| N/C(=C\[N+](=O)[O-])NCc1ccc(Cl)nc1 | – | LC95 (Empoasca): >200 ppm |
| CCN(Cc1ccc(Cl)nc1)/C(=C/[N+](=O)[O-])NC [NITENPYRAM] | – | LC95 (Empoasca): 40 ppm |
| CCN(Cc1ccc(Cl)nc1)C1=C([N+](=O)[O-])C(C)CC(OC)N1C (stereo unspecified) | 27.6 | – |
| CCC1CC(OC)N(CC)C(NCc2ccc(Cl)nc2)=C1[N+](=O)[O-] (stereo unspecified) | 84.5 | – |
| CC(C)OC1CCC([N+](=O)[O-])=C(N(C)Cc2ccc(Cl)nc2)N1C (stereo unspecified) | 17.6 | – |
| C=CCOC1CCC([N+](=O)[O-])=C(N(C)Cc2ccc(Cl)nc2)N1C (stereo unspecified) | 15.8 | – |
| COC1CC(C)C([N+](=O)[O-])=C(N(C)Cc2ccc(Cl)nc2)N1C (stereo unspecified) | 23.4 | – |
| CCCOC1CCC([N+](=O)[O-])=C(N(C)Cc2ccc(Cl)nc2)N1C (stereo unspecified) | 15.2 | – |
| CCN(Cc1ccc(Cl)nc1)C1=C([N+](=O)[O-])C(C)CC(OC(C)C)N1C (stereo unspecified) | 25.8 | – |
| O=[N+]([O-])/N=C1\NCCN1Cc1ccc(Cl)nc1 [IMIDACLOPRID] | 100 | LC50 (Aphis craccivora [2]): 30.9 µM |
| CCCOC1CC(CC)C([N+](=O)[O-])=C(NCc2ccc(Cl)nc2)N1CC (stereo unspecified) | 93.4 | – |
| CCOC1CC(C)C([N+](=O)[O-])=C(N(C)Cc2ccc(Cl)nc2)N1C (stereo unspecified) | 17.1 | – |
